Laboratory results: ChEMBL document CHEMBL4346672, “Antimicrobial and KPC/AmpC inhibitory activity of functionalized benzosiloxaboroles” (Eur J Med Chem, 2019)
Active and inactive are the calls of the source. The rule behind the calls is not given here.

Key:
[1] = Dissociation constant, pKa1 of compound in 0.1 M NaOH by potentiometric analysis; type: physicochemical
[2] = test system: Enterobacter cloacae; assay: Antibacterial activity against Enterobacter cloacae DSM 6234 assessed as diameter of zone inhibition measured after 18 hrs by CLSI disc diffusion method; type: functional
Procedure, shortened: (§1)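 Disc diffusion on Mueller-Hinton II agar. Compounds dissolved in DMSO. Strains stored at -80 °C and subcultured twice on tryptic soy agar before testing. Inhibition zones read after 35 °C, 18 h.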

[3] = test system: Candida tropicalis; assay: Antifungal activity against Candida tropicalis IBA 171 assessed as diameter of zone inhibition incubated for 24 hrs by CLSI disc diffusion method; type: functional
Procedure, shortened: (§2)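 Yeast disc diffusion on Mueller-Hinton agar supplemented with 2% glucose and 0.5 mg/L methylene blue. Compounds in DMSO. Yeasts subcultured on Sabouraud dextrose agar before testing. Zones read after 35 °C, 24 h.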

[4] = test system: Enterococcus faecalis; assay: Antibacterial activity against Enterococcus faecalis ATCC 29212 assessed as diameter of zone inhibition measured after 18 hrs by CLSI disc diffusion method; type: functional; procedure, shortened: as §1
[5] = test system: Staphylococcus aureus; assay: Antibacterial activity against Staphylococcus aureus ATCC 6538P assessed as diameter of zone inhibition measured after 18 hrs by CLSI disc diffusion method; type: functional; procedure, shortened: as §1
[6] = test system: Candida albicans; assay: Antifungal activity against Candida albicans ATCC 90028 assessed as diameter of zone inhibition incubated for 24 hrs by CLSI disc diffusion method; type: functional; procedure, shortened: as §2
[7] = test system: Bordetella bronchiseptica; assay: Antibacterial activity against Bordetella bronchiseptica ATCC 4617 assessed as diameter of zone inhibition measured after 18 hrs by CLSI disc diffusion method; type: functional; procedure, shortened: as §1
[8] = test system: Bacillus subtilis; assay: Antibacterial activity against Bacillus subtilis ATCC 6633 assessed as diameter of zone inhibition measured after 18 hrs by CLSI disc diffusion method; type: functional; procedure, shortened: as §1
[9] = test system: Acinetobacter baumannii; assay: Antibacterial activity against Acinetobacter baumannii ATCC 19606 assessed as diameter of zone inhibition measured after 18 hrs by CLSI disc diffusion method; type: functional; procedure, shortened: as §1
[10] = test system: Burkholderia cepacia; assay: Antibacterial activity against Burkholderia cepacia ATCC 25416 assessed as diameter of zone inhibition measured after 18 hrs by CLSI disc diffusion method; type: functional; procedure, shortened: as §1
[11] = test system: Enterococcus faecium; assay: Antibacterial activity against Enterococcus faecium ATCC 6057 assessed as diameter of zone inhibition measured after 18 hrs by CLSI disc diffusion method; type: functional; procedure, shortened: as §1
[12] = test system: Saccharomyces cerevisiae; assay: Antifungal activity against Saccharomyces cerevisiae ATCC 9763 diameter of zone inhibition incubated for 24 hrs by CLSI disc diffusion method; type: functional
Procedure, shortened: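 Disc-diffusion run on Mueller-Hinton II agar with 2% glucose and 0.5 mg/L methylene blue, using compounds in DMSO. Yeast was precultured on Sabouraud dextrose agar (24–48 h, 30 °C). Zones read after 24 h at 35 °C.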

[13] = test system: Proteus mirabilis; assay: Antibacterial activity against Proteus mirabilis ATCC 12453 assessed as diameter of zone inhibition measured after 18 hrs by CLSI disc diffusion method; type: functional; procedure, shortened: as §1
[14] = test system: Pseudomonas aeruginosa; assay: Antibacterial activity against Pseudomonas aeruginosa ATCC 27853 assessed as diameter of zone inhibition measured after 18 hrs by CLSI disc diffusion method; type: functional, organism-based; procedure, shortened: as §1
[15] = test system: Klebsiella pneumoniae; conditions: ATCC 13883
[16] = test system: Candida parapsilosis; assay: Antifungal activity against Candida parapsilosis ATCC 22019 assessed as diameter of zone inhibition incubated for 24 hrs by CLSI disc diffusion method; type: functional; procedure, shortened: as §2
[17] = test system: Escherichia coli; assay: Antibacterial activity against Escherichia coli ATCC 25922 assessed as diameter of zone inhibition measured after 18 hrs by CLSI disc diffusion method; type: functional; procedure, shortened: as §1
[18] = test system: Serratia marcescens; conditions: ATCC 13880
[19] = test system: Staphylococcus epidermidis; assay: Antibacterial activity against Staphylococcus epidermidis ATCC 12228 assessed as diameter of zone inhibition measured after 18 hrs by CLSI disc diffusion method; type: functional; procedure, shortened: as §1
[20] = test system: Meyerozyma guilliermondii; assay: Antifungal activity against Candida guilliermondii IBA 155 assessed as diameter of zone inhibition incubated for 24 hrs by CLSI disc diffusion method; type: functional; procedure, shortened: as §2
[21] = test system: Pichia kudriavzevii; assay: Antifungal activity against Candida krusei ATCC 6258 assessed as diameter of zone inhibition incubated for 24 hrs by CLSI disc diffusion method; type: functional; procedure, shortened: as §2
[22] = test system: Stenotrophomonas maltophilia; assay: Antibacterial activity against Stenotrophomonas maltophilia ATCC 13637 assessed as diameter of zone inhibition measured after 18 hrs by CLSI disc diffusion method; type: functional; procedure, shortened: as §1

| SMILES | pKa [1] | diameter of the inhibition zone (DIZ) [2] | diameter of the inhibition zone (DIZ) [3] [mm] | diameter of the inhibition zone (DIZ) [4] [mm] | diameter of the inhibition zone (DIZ) [5] [mm] | diameter of the inhibition zone (DIZ) [6] [mm] | diameter of the inhibition zone (DIZ) [7] | diameter of the inhibition zone (DIZ) [8] [mm] | diameter of the inhibition zone (DIZ) [9] | diameter of the inhibition zone (DIZ) [10] | diameter of the inhibition zone (DIZ) [11] [mm] | diameter of the inhibition zone (DIZ) [12] [mm] | diameter of the inhibition zone (DIZ) [13] [mm] | diameter of the inhibition zone (DIZ) [14] | DIZ [15] | diameter of the inhibition zone (DIZ) [16] [mm] | diameter of the inhibition zone (DIZ) [17] | DIZ [18] | diameter of the inhibition zone (DIZ) [19] [mm] | diameter of the inhibition zone (DIZ) [20] [mm] | further results |
| --- | --- | --- | --- | --- | --- | --- | --- | --- | --- | --- | --- | --- | --- | --- | --- | --- | --- | --- | --- | --- | --- |
| C[Si]1(C)OB(O)c2cccc(Cl)c21 | 6.5 | inactive | 12 | 15 | 34 | 17 | inactive | 32 | inactive | inactive | 20 | 30 | 19 | inactive | inactive | 12 | inactive | inactive | 33 | 25 | diameter of the inhibition zone (DIZ) [21]: 17 mm; diameter of the inhibition zone (DIZ) [22]: 13 mm |
| C[Si]1(C)OB(O)c2cccc(Br)c21 | 6.5 | inactive | 14 | 16 | 35 | 17 | inactive | 30 | inactive | inactive | 24 | 30 | 15 | inactive | inactive | 12 | inactive | inactive | 30 | 25 | diameter of the inhibition zone (DIZ) [21]: 24 mm; diameter of the inhibition zone (DIZ) [22]: 13 mm |
